Read-outs that look alike come from different tables or passages of the source.

Data set [1] has as its system transferrin receptor 1 (TfR1). As to the kind of experiment: Western blot of TfR1 expression in MRC-5 cells. It counts as cell-based. Particulars: MRC-5, 24 h. The procedure, abridged:
(§1)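 Cells were treated with test compound for 24 h; A2780 cells were treated at 40 μM. Lysates were analysed by Western blot for TfR1 and ferritin heavy chain, with β-actin as loading control. n=4; t-tests against DMSO vehicle. Ferric ammonium citrate supplementation served as an iron-replete comparison in A2780.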
(In western blotting, separated proteins are transferred to a membrane and probed.)

The subject of data set [2] is A2780 ovarian cancer cells. Put plainly: Cell cycle distribution by flow cytometry. It counts as cell-based. As to conditions: A2780, 40 μM, 24 h. The gist of the method:
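A2780 cells were treated with test compound at 40 μM for 24 h, then analysed by flow cytometry for cell-cycle phase distribution. Triplicate experiments; mean ± standard deviation; t-tests against DMSO vehicle only.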
(In general: A flow cytometer gives signals particle by particle.)

The subject of the next data set is Caco-2 (Colon). Put plainly: Resazurin antiproliferative assay, 72 h. It counts as cell-based. Particulars: read-out: IC50 Caco-2 (Colon). The gist of the method: (§2)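 Cells were incubated with test compound for 72 h. Viability was read by the fluorescence-based resazurin assay (reduction to resorufin), chosen because formazan absorbance (400–800 nm) interferes with colorimetric probes. IC50 values were derived for each line. The panel was cancer lines plus MRC-5 normal lung fibroblasts.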

Data set [3] can be described thus: In vitro calcein competition for Fe. As to conditions: 50 mM HEPES buffer pH 7.4 and MeOH 3:1 v/v. The procedure, abridged:
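Cell-free competition: calcein was quenched with Fe(II) (1.0 equiv) in 50 mM HEPES pH 7.4/MeOH (3:1 v/v). Test compound was then added, and recovery of calcein fluorescence was taken as displacement of iron from the probe.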

For a further data set, the system named is A549 (Lung). Put plainly: Resazurin antiproliferative assay, 72 h. In kind it is cell-based. Particulars: read-out: IC50 A549 (Lung). The procedure, abridged: as §2
The subject of data set [4] is A2780 ovarian cancer cells. Put plainly: Apoptotic cell death by flow cytometry. It counts as cell-based. Particulars: A2780, 40 μM, 48 h. The gist of the method: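 A2780 ovarian cancer cells were exposed to test compound (40 μM) for 48 h. Flow cytometry then scored the fractions of cells in early and late apoptosis. Runs were in triplicate, reported as mean ± standard deviation, with t-tests against DMSO vehicle.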

Data set [5] has as its system ferritin heavy chain (ferritin H). Put plainly: Western blot of ferritin H expression in A2780 cells. In kind it is cell-based. As to conditions: A2780, 40 μM, 24 h. The procedure, abridged: as §1
Data set [6] deals with transferrin receptor 1 (TfR1). Put plainly: Western blot of TfR1 expression in A2780 cells. In kind it is cell-based. As to conditions: A2780, 40 μM, 24 h. The gist of the method: as §1
Another data set has as its system A2780 cells. In kind it is cell-based. Particulars: A2780, 40 μM, 48 h, FAC (50 μM) or holo-Tf (50 μM).
For a further data set, the system named is MDA-MB-231 (Breast). As to the kind of experiment: Resazurin antiproliferative assay, 72 h. In kind it is cell-based. As to conditions: read-out: IC50 MDA-MB-231 (Breast). The procedure, abridged:
as §2

Another data set concerns MRC-5 (Normal lung). Put plainly: Resazurin antiproliferative assay, 72 h. In kind it is cell-based. As to conditions: read-out: IC50 MRC-5 (Normal lung), mean ± SDM, n=3. The gist of the method:
as §2
On the technique in general: The colour change of resazurin is a common sign of viable cells or microbes.

The test system of data set [7] is MRC-5 normal lung fibroblasts. Put plainly: Intracellular calcein assay. It counts as cell-based. Particulars: MRC-5, 40 μM, 24 h.
Data set [8] relates to A2780 ovarian cancer cells. As to the kind of experiment: Intracellular calcein assay. It counts as cell-based. Particulars: A2780, 40 μM, 24 h. The gist of the method: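 Calcein-AM delivered calcein to the cytosol, where it is partly quenched by labile iron. Cells were incubated with test compound (40 μM), and the rise in calcein fluorescence was measured against DMSO vehicle. A2780 cells were sampled after 1, 3 and 24 h. Triplicate; mean ± standard deviation; t-tests.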

Data set [9] concerns ferritin heavy chain (ferritin H). As to the kind of experiment: Western blot of ferritin H expression in MRC-5 cells. It counts as cell-based. Particulars: MRC-5, 24 h. The gist of the method:
as §1

Data set [10] has as its system tested cancer cell lines (A2780, MDA-MB-231, Caco-2, A549). As to the kind of experiment: Resazurin antiproliferative assay, summary over the cancer cell panel. In kind it is cell-based. Particulars: 72 h, read-out: IC50 range in the tested cancer cell lines. The procedure, abridged:
as §2

For a further data set, the system named is A2780 (Ovary). As to the kind of experiment: Resazurin antiproliferative assay, 72 h. As to conditions: read-out: IC50 A2780 (Ovary). It counts as cell-based. The gist of the method: as §2
Data set [11] is described as follows: Distribution coefficient by shake-flask method. It counts as physicochemical. Particulars: octanol and PBS (pH 7.4), HPLC.
The nature of data set [12]: Stability / reduction kinetics in fetal bovine serum by HPLC. It counts as in vitro ADME.
[13] abbreviates: resazurin assay, 72 h, mean ± SDM, n=3.

Consider `O=C(O)c1ccc(-n2nc(-c3ccccc3O)nc2-c2ccccc2O)cc1` [DFX, deferasirox], for which the TfR1 expression level entry in data set [1] is recorded as “maintained similar effects, albeit less pronounced”; in [6], “increase of TfR1 expression”. For the same compound, in data set [2], the “Effect on cell cycle distribution” value was “S-phase arrest”. In addition, the concentration for half-maximal inhibition (IC50) (in general, the concentration that inhibits the measured activity by half) in the data set on Caco-2 (Colon) (Homo sapiens, Caco-2, 72 h) was 67 ± 2 µM; in the data set with A549 (Lung) (Homo sapiens, A549, 72 h) it was 21 ± 3 µM; in the data set on MDA-MB-231 (Breast) (Homo sapiens, MDA-MB-231, 72 h), 17 ± 1 µM; in the data set with MRC-5 (Normal lung) it was 220 ± 20 µM; in [10] it was 15 to 67 µM; with A2780 (Ovary) (Homo sapiens, A2780, 72 h), 15 ± 1 µM. Also, the “Restoration of calcein fluorescence (displacement of Fe(II) from calcein)” value in [3] was “fully restore its initial fluorescence”. In addition, in data set [4], the “Cells in late apoptosis” value amounted to 42%. Further, the “Ferritin H expression level” value in [5] is recorded as “degradation of ferritin”; in data set [9], “maintained similar effects, albeit less pronounced”. The “Effect of iron supplementation on cytotoxicity” value with A2780 cells is given as “could be rescued by iron supplementation”. Besides, the “Increase of calcein fluorescence” value is recorded as ~ 34% in [7] and ~ 54% in data set [8].

Turning to `Cc1nc(-[n+]2nc(-c3ccccc3)nn2-c2ccccc2)sc1C.[Br-]` [MTT], the IC50 was found to be 92 ± 7 µM in the data set with Caco-2 (Colon) (setting [13]); 44 ± 9 µM in the data set with A549 (Lung) (setting [13]); 48 ± 7 µM in the data set on MDA-MB-231 (Breast) (setting [13]); 32 ± 5 µM in the data set on MRC-5 (Normal lung); 45 ± 9 µM in the data set on A2780 (Ovary) (setting [13]). Further, the “Log Do/pH7.4” value in data set [11] stood at 0.1. Besides, the “Half-life t1/2 in serum” value in [12] was over 24 h. Also, in [12] (24 h), the “Stability (serum, 24 h), remaining” value is reported as 58%.

With `O=C(O)CC(O)(CC(=O)O)C(=O)O` [citric acid], the “Restoration of calcein fluorescence (displacement of Fe(II) from calcein)” value in data set [3] is given as “fail to displace calcein-bound iron(II)”.

On to ferric ammonium citrate [FAC], for which the TfR1 expression level result is listed as “maintained similar effects, albeit less pronounced” in [1] and “decrease of TfR1” in data set [6]. The “Ferritin H expression level” value is “increase of ferritin H levels” in data set [5] and “maintained similar effects, albeit less pronounced” in data set [9].
